STAT3 act = STAT3 signaling activation | U3A cells, IL-6 STAT3-luciferase reporter, luminescence; 100% = signal with IL-6 EC80 alone | activation (% of control), % at 5.6 µM | actives 0.91% (n = 190,000);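 active = activation above the screen-wide mean of compound activation plus 3 SD, cut at about 130% in these data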;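 note: 0% = background luminescence of wells with medium and substrate only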
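Material: human STAT1-deficient U3A cells with stable STAT3-luciferase reporter / Probe or stimulus: IL-6 stimulus at 33 ng/mL final / Schedule: 1 h compound pre-exposure, 6 h IL-6 stimulation, 37 °C / Technique: luminescence / Read-out basis: percent of IL-6-only median luminescence / Control set: IL-6-only high control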
STAT3 inh = inhibitors of IL-6 induced STAT3 signaling; U3A cells, IL-6 STAT3-luciferase reporter, luminescence; host cell line lacks STAT1; inhibition, % at 5.5 µM; actives 0.89% (n = 190,000); AID 862;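 active = inhibition above the mean inhibition across all screened compounds plus 3 SD, cut at about 44% in these data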;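 note: 0% = DMSO only wells and 100% = 100 µM nifuroxazide control wells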
STAT1 inh = STAT1 signaling inhibition; NIH 3T3 STAT1-luciferase reporter, IFN-gamma, luminescence; inhibition, % at 5.5 µM; actives 0.35% (n = 200,000);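 active = inhibition above a set limit, the mean inhibition across all tested compounds plus 3 SD, cut at about 34% in these data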;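 note: 0% = IFN-gamma with DMSO and 100% = IFN-gamma with 300 µM nifuroxazide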
PPC-1+TRAIL kill = compounds killing PPC-1 cancer cells with TRAIL present (potentiator screen, no TRAIL-free arm). actives 0.41% (n = 220,000). AID 1443. cell killing (% activity), % at 4 µM or 5 µM. PPC-1 cells + TRAIL, ATPLite viability luminescence;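 active = cell killing above 50% in the first pass at 4 µM, then a duplicate retest at 5 µM averaging 50% or more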;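 note: plate controls were cells with TRAIL plus DMSO for no effect and medium-only wells lacking cells for full effect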
TRAIL sens C8 = sensitizes caspase-8 expressing cells to TRAIL; NB7+C8 cells + TRAIL, ATPlite viability luminescence; inhibition (viability loss, TRAIL sensitization), % at 10 µM; actives 1% (n = 360,000);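 active = compounds causing at least 50% loss of cell viability in the single-dose screen, relative to plate controls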
* hit, by the source's call; x = no result given. Most compounds without a hit are left out; they make up all but 1.8% or so of the library.

SMILES | STAT3 act | STAT3 inh | STAT1 inh | PPC-1+TRAIL kill | TRAIL sens C8
C[C@H](CO)N1C[C@H](C)[C@@H](CN(C)C(=O)Nc2ccc(F)cc2)OCc2cnnn2CCCC1=O | x | x | x | x | -11.6
C=CCOc1cccc(/C=C/c2nc3ccccc3c(=O)[nH]2)c1 | x | x | x | x | 56.5*
Nc1nc(-c2ccccc2)c(-c2ccc([N+](=O)[O-])cc2)s1 | 111.0 | -10.9 | 2.6 | 26.4 | 32.3
COc1ccc(Cl)cc1NC(=S)NNC(=O)C1(C)CC1(Cl)Cl (stereo not given) | 95.7 | 9.4 | 2.6 | 0.7 | 1.6
Oc1c(CN2CCCCC2)cc(Br)c2cccnc12 | 135.0* | -36.9 | 4.6 | -9.3 | 50.6*
Cn1cc(/C=C2/SC(=O)N(c3ccccc3)C2=O)c2ccccc21 | 172.3* | -83.6 | -36.4 | 6.7 | -1.0
COc1cc(NC(=O)c2cc(-c3ccc4c(c3)OCO4)on2)cc(OC)c1OC | x | x | x | x | -3.5
C/C(=N\NC(=O)c1ccccn1)c1ccc(Cl)cc1 | x | x | x | 27.4 | 60.6*
Cc1cc(C)cc(C(=O)O/N=C(\N)c2ccc(Br)cc2)c1 | 109.2 | -7.9 | -1.6 | -0.1 | 90.0*
COc1ccc(/C=N/Nc2ncccc2[N+](=O)[O-])c(OC)c1 | 40.5 | 73.5* | 56.9* | -2.8 | 7.4
CN=C(c1ccc(C)cc1)n1c(=S)nc(-c2ccc(C)cc2)n(C)c1=S | 113.7 | -14.8 | -8.7 | 15.8 | 9.7
O=C(CSc1nc2ccccc2c(=O)n1CCCO)NCc1ccccc1 | 100.0 | 7.3 | 3.8 | 4.4 | -6.8
C=C(C)C(=O)Nc1cccnc1Oc1ccc(F)cc1F | x | x | x | 1.2 | -2.7
CC1(C(=O)NCc2cccc3ccccc23)CCN1C(=O)Cc1ccc(-c2ccccc2)cc1 (stereo not given) | x | x | x | x | 11.1
CCc1ccc(-c2cn(C3CCCCC3)c(=S)[nH]2)cc1 | 101.8 | 6.6 | 8.7 | 2.2 | 3.7
CCCCCc1cc(=O)oc2c(C(CCN3CCCC3)c3cc(OC)c(OC)c(OC)c3)c(OC)cc(OC)c12 (stereo not given) | x | x | x | 10.8 | 53.2*
CCc1ccc(/C=C2\SC(=S)N(CCCC(=O)N3CCN(C)CC3)C2=O)cc1 | x | x | x | x | 86.9*
COc1ccc(NC(=O)c2cccc(N3C(=O)c4ccc(C(=O)Nc5ccc(OC)c(O)c5)cc4C3=O)c2)cc1O | x | x | x | x | 57.8*
Cc1nn(C)c(C)c1/C=C/C(=O)c1cccs1 | 95.7 | 8.2 | -16.0 | x | 22.0
COc1cccc2nc3c(C(=O)NCCN(C)C)cccc3cc12 | x | x | x | x | 7.9
C/C(=N/NC(=O)c1cc2ccccc2cc1O)c1ccco1 | x | x | x | x | 55.3*
O=C(CC12CC3CC(CC(Br)(C3)C1)C2)NC1CCCC1 | x | x | x | x | -4.4
CCn1cnc2scc(-c3ccccc3)c2c1=O | 111.8 | -12.4 | 0.6 | -9.2 | -2.9
Cc1nnc(SCC(=O)Nc2ccc(-c3nc4ccccc4s3)cc2)s1 | 104.6 | -8.0 | -63.2 | 21.8 | 66.7*
CC(=O)c1sc(NC(=O)c2ccc(C(C)(C)C)cc2)nc1C | 80.4 | 28.8 | -34.0 | 26.9 | 54.8*
SMILES | STAT3 act | STAT3 inh | STAT1 inh | PPC-1+TRAIL kill | TRAIL sens C8
Cc1ccc(C(=O)O/N=C(\N)c2ccc(Br)cc2)cc1C | 88.4 | 18.9 | -22.5 | 42.5 | 85.9*
O=C(N/N=C/c1cc2c(cc1Cl)OCO2)c1ccc2c(c1)OCCO2 | x | x | x | 8.1 | 5.7
CCOC(=O)C1=C(Cc2ccc(OC)cc2)C(=O)c2ccccc2C1=O | 65.7 | 43.0 | 0.5 | 10.6 | 5.9
O=C1/C(=C\c2ccc(Cl)c(Cl)c2)CN(C(=O)CCN2CCOCC2)C/C1=C/c1ccc(Cl)c(Cl)c1 | x | x | x | x | 92.6*
CN(CC(=O)Nc1cccc(F)c1)C(=O)c1ccc2c(c1)CC(c1ccccc1)OC2=O (stereo not given) | x | x | x | x | 9.8
O=C1c2ccc3c4c(ccc(c24)C(=O)N1c1cccc(O)c1)C(=O)N(c1cccc(O)c1)C3=O | x | x | x | 16.1 | 48.8*
CCOC(=O)c1sc2nc3c(SCC(=O)O)cc(C(=O)c4cc(F)ccc4O)cn3c(=O)c2c1C | 103.9 | -7.1 | -15.4 | 10.7 | 28.4
CCOC(=O)C1CCN(CC(=O)Nc2c(C(=O)OC)[nH]c3ccccc23)CC1 | 89.7 | 20.5 | 9.9 | -20.0 | x
COc1ccc(NC(=O)c2sc(SCc3ccccc3)nc2N)cc1 | 95.0 | 9.6 | -9.3 | 11.9 | -9.8
Cc1ccccc1C(=O)N1CCN(c2ccc(NC(=O)c3ccc([N+](=O)[O-])o3)cc2)CC1 | x | x | x | x | 71.4*
NC(=O)c1ccccc1NC(=O)/C=C/c1ccccc1 | 98.3 | -3.1 | -32.2 | 41.4 | 60.3*
C=C(C)[C@@H]1C2=CC(C(=O)OC)=C(C[C@H](C(=C)C)[C@H]3O[C@H]3C3=C[C@H]1OC3=O)O2 | x | x | x | x | 77.4*
COCCn1nnnc1C(c1cc2cc(C)ccc2[nH]c1=O)N1CCN(C2CCCCC2)CC1 (stereo not given) | 109.4 | -0.7 | -1.6 | 23.3 | 0.3
O=C(Nc1ccc([N+](=O)[O-])cc1)C1C(c2ccccc2)=C1c1ccccc1 | 133.3* | -26.3 | -6.4 | 10.3 | 40.9
Cc1nc(NC(=O)c2ccccc2)sc1-c1cc(C(=O)N2CCOCC2)nn1Cc1ccccc1 | x | x | x | x | 9.9
CC1CCN(c2ccc(-c3cccc(NC(=O)C(F)(F)F)c3)nn2)CC1 | x | x | x | x | 97.4*

Compound activity (PubChem)
